The source of these data is ChEMBL document CHEMBL1125647, “Synthesis and siderophore and antibacterial activity of N5-acetyl-N5-hydroxy-L-ornithine-derived siderophore-beta-lactam conjugates: iron-transport-mediated drug delivery” (1991).

Each structure is given as a SMILES string. In brackets after ≈: the same amount, converted by molar mass. Some results are limits rather than exact numbers.

In general, MIC refers to the lowest concentration that inhibits growth of the organism. Lower therefore signals greater potency.

Format in all cases: functional
In experiment [1] the test system is Escherichia coli. Kind of experiment: Minimum inhibitory concentration was measured against Escherichia coli EC14. An outline of the steps: (§1)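 Standard agar dilution method; MICs determined externally by an industrial partner rather than in the authors' lab.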
For experiment [2], the system named is Escherichia coli. Kind of experiment: cell growth was measured against Escherichia coli AN193 using liquid growth assay at 0h. An outline of the steps:
(§2)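 Overnight cultures diluted 1:500 into Luria broth containing EDDA 10 μg/mL, with or without test compound at 100 μg/mL. Turbidity read as absorbance at 650 nm (table heading) at 0, 2 and 8 h. SA240 is an iucD:Tn5 siderophore-deficient derivative of SA100. RW193 is E. coli K12 entA, fhuA-positive. AN193 is entA, fhuA-negative, lacking the ferrichrome receptor.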

In experiment [3] the test system is Escherichia coli. The experiment is described as follows: cell growth was measured against Escherichia coli AN193 using liquid growth assay at 2 hr. An outline of the steps:
as §2

The subject of experiment [4] is Escherichia coli. The experiment is described as follows: cell growth was measured against Escherichia coli AN193 using liquid growth assay at 8 hr. An outline of the steps: as §2
The test system of experiment [5] is Escherichia coli. Kind of experiment: cell growth was measured against Escherichia coli RW193 using liquid growth assay at 0h. An outline of the steps: as §2
For experiment [6], the system named is Escherichia coli. Kind of experiment: cell growth was measured against Escherichia coli RW193 using liquid growth assay at 2 hr. An outline of the steps:
as §2

The test system of experiment [7] is Escherichia coli. Kind of experiment: cell growth was measured against Escherichia coli RW193 using liquid growth assay at 8 hr. An outline of the steps:
as §2

For experiment [8], the system named is Pseudomonas. The experiment is described as follows: Minimum inhibitory concentration was measured against Pseudomonas X528. An outline of the steps: as §1
The subject of experiment [9] is Salmonella. The experiment is described as follows: Minimum inhibitory concentration was measured against salmonella 1135. An outline of the steps: as §1
Experiment [10] has as its system Salmonella. Kind of experiment: Minimum inhibitory concentration was measured against salmonella X514. An outline of the steps:
as §1

Experiment [11] concerns Shigella flexneri. The experiment is described as follows: cell growth was measured against Shigella flexneri SA240 using liquid growth assay at 2 hr. An outline of the steps:
as §2

For experiment [12], the system named is Shigella flexneri. Kind of experiment: cell growth was measured against Shigella flexneri SA240 using liquid growth assay at 8 hr. An outline of the steps:
as §2

For experiment [13], the system named is Shigella flexneri. The experiment is described as follows: cell growth was measured against Shigella flexneri SA240 using liquid growth assay at 0h. An outline of the steps:
as §2

Experiment [14] concerns Staphylococcus epidermidis. Kind of experiment: Minimum inhibitory concentration was measured against staphylococcus epidermidis 222. An outline of the steps: as §1
For experiment [15], the system named is Streptococcus pneumoniae. The experiment is described as follows: Minimum inhibitory concentration was measured against streptococcus pneumonia PARK. An outline of the steps: as §1
Experiment [16] concerns Shigella flexneri. The experiment is described as follows: The relative ability of compound to promote the growth of Shigella flexneri SA 100, a strain lacking the ability to synthesize siderophores was measured as zone stimulation at concentration of 0.1 mM. An outline of the steps: (§3)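 S. flexneri SA100 grown overnight in Luria broth, seeded at 10^8/mL into Luria agar with EDDA (250 μg/mL). Compounds made as 10 mM aqueous stocks, diluted in water to 10, 1 or 0.1 mM. 10 μL applied on sterile paper disks. Incubated 37 °C, 18 h; diameters of growth-stimulation zones measured in mm.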

The subject of experiment [17] is Shigella flexneri. The experiment is described as follows: The relative ability of compound to promote the growth of Shigella flexneri SA 100, a strain lacking the ability to synthesize siderophores was measured as zone stimulation at concentration of 10 mM. An outline of the steps:
as §3

Experiment [18] has as its system Shigella flexneri. The experiment is described as follows: The relative ability of compound to promote the growth of Shigella flexneri SA 100, a strain lacking the ability to synthesize siderophores was measured as zone stimulation at concentration of 1 mM. An outline of the steps:
as §3

As to `CC(=O)N(O)CCC[C@H](NC(=O)[C@H](CCCN(O)C(C)=O)NC(=O)[C@@H](N)CCCN(O)C(C)=O)C(=O)N[C@@H](C(=O)NC1C(=O)N2C(C(=O)O)=C(Cl)CC[C@H]12)c1ccc(O)cc1` (some centres undefined), the MIC in experiment [1] was more than 32 µg/mL; in experiment [8], more than 128 µg/mL; in [9], more than 64 µg/mL; in [10], 0.06 µg/mL (≈ 0.068 µM); in experiment [14], more than 128 µg/mL; in experiment [15] it was more than 64 µg/mL. Further, the Cell growth was 0.001 in experiment [2]; 0.019 in experiment [3]; 0.691 in experiment [4]; 0.001 in [5]; 0.347 in experiment [6]; 1.59 in experiment [7]. The Cell growth amounted to 0.107 in [11], 0.974 in experiment [12] and 0.001 in experiment [13].

For `CC(=O)N(O)CCC[C@H](NC(=O)[C@H](CCCN(O)C(C)=O)NC(=O)[C@@H](N)CCCN(O)C(C)=O)C(=O)N[C@@H](C(=O)NC1C(=O)N(OCC(=O)O)[C@H]1C)c1ccc(O)cc1` (some centres undefined), the figures for the Zone of stimulation in experiment [16], in experiment [17] and in [18] were 0 mm, 31 mm and 16 mm, respectively.

For the compound `CC(=O)N(O)CCC[C@H](NC(=O)[C@H](CCCN(O)C(C)=O)NC(=O)[C@@H](N)CCCN(O)C(C)=O)C(=O)N[C@@H](C(=O)NC1C(=O)N2C(C(=O)O)=C(Cl)CC[C@H]12)c1ccccc1` (some centres undefined), the MIC in experiment [1] is more than 64 µg/mL; in [8] it was more than 128 µg/mL; in [9] it was more than 128 µg/mL; in experiment [10], 0.125 µg/mL (≈ 0.144 µM); in experiment [14], more than 128 µg/mL; in experiment [15], more than 64 µg/mL.

With `CC(=O)N(O)CCC[C@H](NC(=O)[C@H](CCCN(O)C(C)=O)NC(=O)[C@@H](N)CCCN(O)C(C)=O)C(=O)N[C@@H](C(=O)NC1C(=O)N(OCC(=O)O)[C@H]1C)c1ccccc1` (some centres undefined), the results for the Zone of stimulation in [16], in experiment [17] and in experiment [18] were 0 mm, 28 mm and 12 mm, respectively.

As to `N[C@@H](C(=O)N[C@@H]1C(=O)N2C(C(=O)O)=C(Cl)CS[C@H]12)c1ccccc1.O` [CEFACLOR], the minimum inhibitory concentration (MIC) was 1 µg/mL in experiment [1]; more than 128 µg/mL in experiment [8]; 1 µg/mL in experiment [9]; 0.25 µg/mL in [10]; 2 µg/mL in [14]; 0.5 µg/mL in experiment [15].

On to `N[C@@H](C(=O)N[C@@H]1C(=O)N2C(C(=O)O)=C(Cl)CC[C@H]12)c1ccccc1` [LORACARBEF ANHYDROUS], for which the minimum inhibitory concentration (MIC) in [1] was 0.5 µg/mL (≈ 1.43 µM); in experiment [8] it was more than 128 µg/mL; in [9] it was 0.5 µg/mL (≈ 1.43 µM); in experiment [10] it was 0.25 µg/mL (≈ 0.715 µM); in experiment [14] it was 2 µg/mL (≈ 5.72 µM); in [15], 1 µg/mL (≈ 2.86 µM).
